According to ChEMBL document CHEMBL1938236, “Design and synthesis of small molecular dual inhibitor of falcipain-2 and dihydrofolate reductase as antimalarial agent” (Bioorg Med Chem Lett, 2012):
Calls of active or inactive are those of the source. No cut-off for these calls is given here.

Columns and labels:
[1] = Inhibition of Plasmodium falciparum falcipain-2 using Z-Leu-Arg-AMC as substrate after 30 mins by spectrophotometric assay
Summary of the method: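 FP-2 (30 nM) was preincubated 30 min at room temperature with graded compound concentrations in 100 mM sodium acetate pH 5.5 with 10 mM DTT, DMSO ≤1%. Z-Leu-Arg-AMC in the same buffer was then added, and fluorescence (ex 355/em 460) was monitored for 30 min at room temperature. IC50 came from percent inhibition versus concentration plots, three independent experiments.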

Plasmodium falciparum [2] = assay: Inhibition of Plasmodium falciparum falcipain-2 using Z-Leu-Arg-AMC as substrate at 10 uM after 30 mins by spectrophotometric assay
[3] = Inhibition of Plasmodium falciparum DHFR assessed as oxidation of NADPH to NADP+ after 15 mins spectrophotometric assay
Summary of the method: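 Purified P. falciparum DHFR was preincubated 15 min on ice with graded compound concentrations in buffer containing NADPH, 50 mM TES pH 7.0, 1 mM EDTA, 75 mM 2-mercaptoethanol and 1 mg/mL BSA. DHF was then added to start the reaction, and NADPH oxidation was followed by absorbance at 340 nm. IC50 came from percent inhibition versus concentration plots, three independent experiments.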

Plasmodium falciparum [4] = assay: Inhibition of Plasmodium falciparum DHFR assessed as oxidation of NADPH to NADP+ at 10 uM after 15 mins spectrophotometric assay
Plasmodium berghei [5] = assay: Antimalarial activity against Plasmodium berghei ANKA infected in Kunming mouse assessed as mouse survival at 10 mg/kg, ig for 4 days measured on day 10
Plasmodium berghei [6] = assay: Antimalarial activity against Plasmodium berghei ANKA infected in Kunming mouse assessed as reduction of parasitemia at 10 mg/kg, ip for 4 days measured on day 5; format: functional; set-up: scale not given: the % may be the effect or the level left; details: route intraperitoneal
Plasmodium falciparum [7] = assay: Ratio of N-(2,3-dihydrobenzo[b][1,4]dioxin-6-yl)-3-(4-(N-phenethylsulfamoyl)phenyl)propanamide IC50 to compound IC50 for Plasmodium falciparum falcipain-2
Plasmodium berghei [8] = assay: Antimalarial activity against Plasmodium berghei ANKA infected in Kunming mouse assessed as reduction of parasitemia at 3 mg/kg, ig for 4 days measured on day 5; set-up: scale not given: the % may be the effect or the level left; details: route intragastric
Plasmodium berghei [9] = assay: Antimalarial activity against Plasmodium berghei ANKA infected in Kunming mouse assessed as mouse survival at 9 mg/kg, ip for 4 days measured on day 10; format: functional, organism-based; set-up: dose 9 mg/kg; details: in the assay text read “ig for 4 days” for “ip for 4 days”
Summary of the method: (§1)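 Kunming mice (groups of 10, 20 2 g) infected ip with 0.2 mL of RBC (5 × 10⁶) from P. berghei ANKA-infected mice. The compound was given intragastrically starting 5 h post-infection, for 4 consecutive days, at 3, 9 or 18 mg kg⁻¹ d⁻¹ (4-day suppressive test). Parasitemia was counted as infected RBC per 1000 RBC on day 5, and reduction was calculated as 100 − 100 × (treated/control mean % parasitemia). Survivors were counted on day 10.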

Plasmodium berghei [10] = assay: Antimalarial activity against Plasmodium berghei ANKA infected in Kunming mouse assessed as reduction of parasitemia at 9 mg/kg, ip for 4 days measured on day 5; format: functional; set-up: scale not given: the % may be the effect or the level left; details: route intragastric, in the assay text read “ig for 4 days” for “ip for 4 days”; summary of the method: as §1
Plasmodium berghei [11] = assay: Antimalarial activity against Plasmodium berghei ANKA infected in Kunming mouse assessed as reduction of parasitemia at 18 mg/kg, ip for 4 days measured on day 5; format: functional; set-up: scale not given: the % may be the effect or the level left; details: route intragastric, in the assay text read “ig for 4 days” for “ip for 4 days”; summary of the method: as §1
Plasmodium berghei [12] = assay: Antimalarial activity against Plasmodium berghei ANKA infected in Kunming mouse assessed as mouse survival at 3 mg/kg, ip for 4 days measured on day 10; format: functional, organism-based; set-up: dose 3 mg/kg; details: in the assay text read “ig for 4 days” for “ip for 4 days”; summary of the method: as §1
Plasmodium falciparum [13] = assay: Ratio of N-(2,3-dihydrobenzo[b][1,4]dioxin-6-yl)-3-(4-(N-phenethylsulfamoyl)phenyl)propanamide IC50 to compound IC50 for Plasmodium falciparum DHFR
Plasmodium berghei [14] = assay: Antimalarial activity against Plasmodium berghei ANKA infected in ig dosed Kunming mouse assessed as reduction of parasitemia administered for 4 days measured on day 5
Plasmodium berghei [15] = assay: Antimalarial activity against Plasmodium berghei ANKA infected in Kunming mouse assessed as mouse survival at 18 mg/kg, ip for 4 days measured on day 10; format: functional, organism-based; set-up: dose 18 mg/kg; details: in the assay text read “ig for 4 days” for “ip for 4 days”; summary of the method: as §1

| IC50 [1] | inhibition (Plasmodium falciparum [2]) | IC50 [3] | inhibition (Plasmodium falciparum [4]) | Compound | other results |
| --- | --- | --- | --- | --- | --- |
| 0.017 µM | 97.4% | – | – | CC(C)C[C@H](NC(=O)[C@H]1O[C@@H]1C(=O)O)C(=O)NCCCCN=C(N)N [E-64] | – |
| – | < 5% | 5 µM | 68% | O=C(Cc1ccc(S(=O)(=O)NCCc2ccccc2)cc1)Nc1ccc2c(c1)OCCO2 | – |
| 2.7 µM | 94.5% | 14.6 µM | 34.8% | O=C(CCc1ccc(S(=O)(=O)NCCc2ccccc2)cc1)Nc1nc(-c2ccccc2)cs1 | – |
| – | – | 0.02 µM | 98.9% | CCc1nc(N)nc(N)c1-c1ccc(Cl)cc1 [PYRIMETHAMINE] | – |
| – | < 5% | – | 15.6% | O=C(CCc1ccc(S(=O)(=O)NCc2ccccc2)cc1)Nc1ccc2c(c1)OCCO2 | – |
| – | 15.2% | – | 10.8% | O=C(CCc1ccc(S(=O)(=O)NCCc2ccccc2)cc1)NCc1cccs1 | – |
| 8.1 µM | 46.5% | 19.8 µM | 31.6% | CCc1nnc(NC(=O)CCc2ccc(S(=O)(=O)NCCc3ccccc3)cc2)s1 | – |
| 9.8 µM | 45.1% | 1.8 µM | 70.6% | CCc1nnc(NC(=O)CCc2ccc(S(=O)(=O)Nc3ccc(F)c(Cl)c3)cc2)s1 | – |
| 13.2 µM | 32.7% | 16.8 µM | 46.5% | O=C(CCc1ccc(S(=O)(=O)Nc2ccc(F)c(Cl)c2)cc1)Nc1ccc2c(c1)OCCO2 | – |
| – | 17.9% | – | 9.3% | COc1cccc(NS(=O)(=O)c2ccc(CCC(=O)Nc3ccc4c(c3)OCCO4)cc2)c1 | – |
| – | – | – | – | CCN(CC)CCCC(C)Nc1ccnc2cc(Cl)ccc12.O=P(O)(O)O.O=P(O)(O)O (centres undefined) [CHLOROQUINE PHOSPHATE] | Activity (Plasmodium berghei [5]): Active; Activity (Plasmodium berghei [6]): 100% |
| 8.9 µM | 41.5% | 15.1 µM | 37.9% | O=C(CCc1ccc(S(=O)(=O)NCCc2ccccc2)cc1)Nc1nc2ccccc2s1 | – |
| – | 15% | 9.4 µM | 51.2% | COc1ccc(NC(=O)CCc2ccc(S(=O)(=O)NCCc3ccccc3)cc2)cc1OC | – |
| 54.2 µM | 23% | 35.5 µM | 26.5% | O=C(CCc1ccc(S(=O)(=O)NCCc2ccccc2)cc1)Nc1ccc2c(c1)OCCO2 | – |
| – | < 5% | – | 11.8% | O=C(Nc1ccc2c(c1)OCCO2)c1ccc(S(=O)(=O)NCCc2ccccc2)cc1 | – |
| – | 13.6% | 12.6 µM | 46.1% | COc1ccc(NC(=O)CCc2ccc(S(=O)(=O)NCCc3ccccc3)cc2)cc1O | – |
| 7 µM | 72.9% | 6.3 µM | 67.5% | CCc1nnc(NC(=O)CCc2ccc(S(=O)(=O)Nc3ccc(F)cc3)cc2)s1 | Ratio IC50 (Plasmodium falciparum [7]): 8; Activity (Plasmodium berghei [8]): 44.6%; Activity (Plasmodium berghei [9]): Active; Activity (Plasmodium berghei [10]): 53.6%; Activity (Plasmodium berghei [11]): 75.6%; Activity (Plasmodium berghei [12]): Active; Ratio IC50 (Plasmodium falciparum [13]): 6; Activity (Plasmodium berghei [14]): Dose dependent effect; Activity (Plasmodium berghei [15]): Active |
| – | 6.3% | – | 23.2% | COc1ccc(NS(=O)(=O)c2ccc(CCC(=O)Nc3ccc4c(c3)OCCO4)cc2)cc1OC | – |
| – | 10.7% | – | 17.9% | O=C(CCc1ccc(S(=O)(=O)NCCc2ccccc2)cc1)NCc1ccccn1 | – |
